Published values from different studies.
Compare with care: the assays were run in different laboratories.
Target: MAP/microtubule affinity-regulating kinase 3 (MARK3, Homo sapiens, UniProt P27448)

COc1cc(Nc2ncc(F)c(Nc3ccc4c(n3)NC(=O)C(C)(C)O4)n2)cc(OC)c1OC — inhibition (binding, competition with immobilised ligand; 10 µM): 63%
CC(C)(C)c1cc(C=C(C#N)C#N)cc(Br)c1O — remaining activity (enzyme activity, inhibitor; 0.5 µM): 105%
Cc1nn(C)cc1-c1nc2c(N3CCN(Cc4ccc(Cl)cc4)CC3)c(Cl)cnc2[nH]1 — remaining binding (binding, competition with immobilised ligand; 1 µM): 45%
O=c1[nH]c2ccccc2n1C1CCN(Cc2ccc(-c3[nH]c4cc5ncnc5cc4nc3-c3ccccc3)cc2)CC1 — remaining signal (cell-free assay; 0.5 µM): 103%
Cn1cc(-c2cc(F)cc(N3CCn4c(cc5c4CCCC5)C3=O)c2CO)cc(Nc2ccc(N3CCN(C4COC4)CC3)cn2)c1=O — inhibition (enzyme activity, inhibitor; 0.1 µM): 6%
Cn1cncc1[C@](O)(COc1ccc(C#N)cc1-c1ccc(OC(F)(F)F)cc1)c1ccc(C#N)cc1 — remaining binding (cell-free assay, competition with immobilised ligand; 1 µM): 100%
Nc1ncc(-c2nc(N3CCOCC3)nc(N3CCOCC3)n2)c(C(F)F)n1 — remaining binding (binding, competition with immobilised ligand; 10 µM): 100%
COc1ncccc1-c1cnn2ccc(N3CCN(C(=O)OC(C)C)CC3)nc12 — remaining binding (binding, competition with immobilised ligand; 1 µM): 96%
